Converted amounts (≈) assume the structure as drawn.
Legend:
[1] = Inhibition of H+/K+-ATPase in sheep stomach parietal cells assessed as reduction in inorganic phosphate liberation using ATP as substrate measured after 10 to 15 mins; conditions: Ovis aries
Method in brief: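 Enzyme came from sheep fundic mucosal scrapings, homogenized in sucrose/EGTA/Hepes-Tris buffer pH 7.4, then subcellular fractionation. Basal medium: 2 mmol L–1 ATP, 50 mmol L–1 Tris-HCl pH 7.5, with K+ and HCO3 stimulation. Reaction started with ATP, run at 37 °C and stopped with cold 20% TCA. Released Pi read by Fiske–Subbarow at 660 nm. Values are means of three determinations.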

[2] = test system: Erythrocyte; experiment: Anti-inflammatory activity in human RBC assessed as inhibition of hypotonic solution-induced hemolysis after 10 mins by spectrophotometric method; assay type: functional, cell-based
Method in brief: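 Heparinized blood from one healthy donor (no NSAIDs for 2 weeks), washed in 0.9% saline, made into 40% (v/v) RBC stock in 10 mM sodium phosphate/154 mM NaCl, pH 7.4. Stock mixed with hypotonic buffer (50 mM NaCl, 10 mM phosphate, pH 7.4) plus sample at 20–100 μg mL–1. Incubated at room temperature, centrifuged, supernatant absorbance at 540 nm, % haemolysis inhibition versus blank.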

Structure (SMILES) | IC50 [1] [µg/mL] | IC50 [2] [µg/mL]
Cc1cccc2nc(N/N=C\c3ccc(O)cc3)sc12 | 26.3 (≈ 92.9 µM) | 60 (≈ 212 µM)
COc1ccc2c(c1)c(CC(=O)O)c(C)n2C(=O)c1ccc(Cl)cc1 [INDOMETHACIN] |  | 40 (≈ 112 µM)
Cc1cccc2nc(N/N=C/c3cccs3)sc12 | 30.4 (≈ 111 µM) | 28.7 (≈ 105 µM)
Cc1cccc2nc(N/N=C\c3ccc(F)cc3F)sc12 | 70.6 (≈ 233 µM) | 16.1 (≈ 53.2 µM)
Cc1cccc2nc(N/N=C\c3ccc(Br)cc3)sc12 | 60.1 (≈ 174 µM) | 20.1 (≈ 58 µM)
Cc1cccc2nc(N/N=C/c3ccc[nH]3)sc12 | 42.6 (≈ 166 µM) | 46.2 (≈ 180 µM)
CCCCCC/C=N/Nc1nc2cccc(C)c2s1 | 72.1 (≈ 262 µM) | 82.2 (≈ 298 µM)
Cc1cccc2nc(N/N=C\c3ccccc3)sc12 | 84.1 (≈ 315 µM) | 80.1 (≈ 300 µM)
Cc1cccc2nc(N/N=C\c3ccc([N+](=O)[O-])cc3)sc12 | 72.2 (≈ 231 µM) | 24.1 (≈ 77.1 µM)
Cc1cccc2nc(N/N=C\c3ccncc3)sc12 | 40.2 (≈ 150 µM) | 54.2 (≈ 202 µM)
Cc1cccc2nc(N/N=C/c3ccco3)sc12 | 38.3 (≈ 149 µM) | 50.1 (≈ 195 µM)
Cc1cccc2nc(N/N=C\c3ccc([N+](=O)[O-])cc3[N+](=O)[O-])sc12 | 80.6 (≈ 226 µM) | 12.7 (≈ 35.7 µM)
Cc1cccc2nc(N/N=C\c3ccc(Cl)cc3)sc12 | 68.2 (≈ 226 µM) | 28.7 (≈ 95.2 µM)

The next lines start with results.

IC50 [1] [µg/mL] | Structure (SMILES) | IC50 [2] [µg/mL]
42.9 (≈ 106 µM) | COc1cc(/C=N\Nc2nc3cccc(C)c3s2)ccc1OCc1ccccc1 | 66.2 (≈ 164 µM)
66.1 (≈ 156 µM) | Cc1cccc2nc(N/N=C\c3ccc(Br)cc3Br)sc12 | 10.1 (≈ 23.8 µM)
8.99 (≈ 28.5 µM) | Cc1cccc2nc(N/N=C\c3cc(O)c(O)c(O)c3)sc12 | 68.6 (≈ 217 µM)
54.4 (≈ 145 µM) | COc1ccc(/C=N\Nc2nc3cccc(C)c3s2)cc1Br | 58.6 (≈ 156 µM)
48.1 (≈ 133 µM) | Cc1cccc2nc(N/N=C\c3ccc(O)c(Br)c3)sc12 | 52.4 (≈ 145 µM)
12.8 (≈ 35.7 µM) | COc1cc(/C=N\Nc2nc3cccc(C)c3s2)cc(OC)c1OC | 74.6 (≈ 209 µM)
34.2 (≈ 121 µM) | Cc1ccc(/C=N\Nc2nc3cccc(C)c3s2)cc1 | 54.3 (≈ 193 µM)
82.2 (≈ 332 µM) | Cc1cccc2nc(N/N=C/CC(C)C)sc12 | 90.7 (≈ 367 µM)
14.1 (≈ 47.2 µM) | Cc1cccc2nc(N/N=C\c3ccc(O)cc3O)sc12 | 58.2 (≈ 194 µM)
30.4 (≈ 102 µM) | COc1ccc(/C=N\Nc2nc3cccc(C)c3s2)cc1 | 72.7 (≈ 244 µM)
66.1 (≈ 232 µM) | Cc1cccc2nc(N/N=C\c3ccc(F)cc3)sc12 | 32.1 (≈ 113 µM)
68.9 (≈ 205 µM) | Cc1cccc2nc(N/N=C\c3ccc(Cl)cc3Cl)sc12 | 18.2 (≈ 54 µM)
46.1 (≈ 134 µM) | COc1ccc2[nH]c([S+]([O-])Cc3ncc(C)c(OC)c3C)nc2c1 (configuration not stated) [OMEPRAZOLE] | 
80.2 (≈ 366 µM) | CC/C=N/Nc1nc2cccc(C)c2s1 | 78.5 (≈ 358 µM)
42.1 (≈ 107 µM) | COc1cc(/C=N\Nc2nc3cccc(C)c3s2)cc(Br)c1O | 56.4 (≈ 144 µM)
56.4 (≈ 157 µM) | Cc1cccc2nc(N/N=C\c3ccc(Oc4ccccc4)cc3)sc12 | 60.9 (≈ 169 µM)
28.1 (≈ 91.8 µM) | Cc1cccc2nc(N/N=C/c3cc4ccccc4[nH]3)sc12 | 30.2 (≈ 98.5 µM)
26.2 (≈ 83.6 µM) | COc1ccc(/C=N\Nc2nc3cccc(C)c3s2)cc1O | 56.2 (≈ 179 µM)
20.4 (≈ 62.2 µM) | COc1ccc(/C=N\Nc2nc3cccc(C)c3s2)c(OC)c1 | 68.1 (≈ 208 µM)
